From ChEMBL document CHEMBL1148511, “Novel 5-azaindole factor VIIa inhibitors” (Bioorg Med Chem Lett, 2006)

Legend:
Coagulation factor VII = target: T1, Coagulation factor VII (Homo sapiens, UniProt P08709); assay: Binding affinity to F7a/TF complex; type: protein-complex assay
T1 sequence (P08709 whole entry): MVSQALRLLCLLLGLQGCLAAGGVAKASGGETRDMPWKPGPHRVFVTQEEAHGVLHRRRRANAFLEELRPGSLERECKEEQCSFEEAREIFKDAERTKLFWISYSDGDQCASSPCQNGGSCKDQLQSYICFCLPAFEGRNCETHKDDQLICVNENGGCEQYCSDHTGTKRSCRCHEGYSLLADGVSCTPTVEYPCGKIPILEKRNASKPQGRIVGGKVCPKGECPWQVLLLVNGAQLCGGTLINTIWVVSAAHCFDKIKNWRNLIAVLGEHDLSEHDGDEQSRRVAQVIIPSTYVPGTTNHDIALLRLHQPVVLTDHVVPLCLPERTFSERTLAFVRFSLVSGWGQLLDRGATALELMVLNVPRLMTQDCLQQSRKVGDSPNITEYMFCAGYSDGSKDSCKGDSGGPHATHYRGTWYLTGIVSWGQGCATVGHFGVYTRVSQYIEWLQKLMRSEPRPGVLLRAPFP

[1] = target: Coagulation factor VII and X (Homo sapiens) (UniProt P00742+P08709); assay: Selectivity for F7a/TF over F10a; type: protein assay
Outline: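 Reactions were started with pNA substrate at Km and read as A405 over time. Ki was fitted with the Morrison tight-binding equation.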

[2] = target: Coagulation factor VII/tissue factor (Homo sapiens) (UniProt P08709+P13726); assay: Selectivity for F7a/TF over trypsin; type: protein-complex assay
Outline: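 Trypsin (10 nM) was tested without CaCl2, using Tosyl-Gly-Pro-Lys-pNA at Km. Readout was kinetic A405, and Ki was fitted with the Morrison tight-binding equation.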

[3] = target: Thrombin and coagulation factor VII (Homo sapiens) (UniProt P00734+P08709); assay: Selectivity for F7a/TF over F2a; type: protein assay
Outline: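 FVIIa (7 nM) with soluble tissue factor (11 nM) was run in 1.5 mM EDTA. Thrombin (12.7 nM) was run in 1 mM EDTA with Tosyl-Gly-Pro-Lys-pNA at Km. Hydrolysis was followed at 405 nm, and apparent Ki came from a Morrison equation fit.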

[4] = Binding affinity to trypsin; set-up: species or system Homo sapiens
Coagulation factor X = Coagulation factor X (Homo sapiens, UniProt P00742); assay: Binding affinity to F10a
Prothrombin = Prothrombin (Homo sapiens, UniProt P00734); assay: Binding affinity to F2a

Sequence of Coagulation factor X (P00742 41-179 limits assumed): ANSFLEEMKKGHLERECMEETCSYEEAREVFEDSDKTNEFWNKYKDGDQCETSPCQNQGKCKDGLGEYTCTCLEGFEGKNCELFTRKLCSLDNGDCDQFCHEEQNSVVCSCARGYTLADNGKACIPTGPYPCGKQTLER
Sequence of Coagulation factor X (P00742 235-488 limits assumed): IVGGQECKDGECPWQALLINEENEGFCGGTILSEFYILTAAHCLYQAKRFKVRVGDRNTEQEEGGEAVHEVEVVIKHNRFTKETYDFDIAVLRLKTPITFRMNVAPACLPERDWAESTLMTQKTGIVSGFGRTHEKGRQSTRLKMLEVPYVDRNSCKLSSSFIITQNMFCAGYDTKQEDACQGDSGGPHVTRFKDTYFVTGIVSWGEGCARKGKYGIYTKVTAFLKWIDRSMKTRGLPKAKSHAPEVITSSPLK

Row | Compound | Ki (Coagulation factor VII) [µM] | Ratio Ki [1] | Ratio Ki [2] | Ratio Ki [3] | Ki [4] [µM] | Ki (Coagulation factor X) [µM] | Ki (Prothrombin) [µM]
1 | CCCCCNC(=O)NCc1cccc(-c2cccc(-c3cc4c[nH]ccc-4n3)c2O)c1 | 0.335 | 388 | 181 | 343 |  |  | 
2 | O=C(Cc1ccccc1)NCc1cccc(-c2cccc(-c3cc4c[nH]ccc-4n3)c2O)c1 |  | 46 | 26 | 24 |  |  | 
3 | COc1ccccc1NC(=O)NCc1cccc(-c2cccc(-c3cc4c[nH]ccc-4n3)c2O)c1 | 0.047 | 1720 | 3190 | 3190 |  |  | 
4 | O=C(NCc1cccc(-c2cccc(-c3cc4c[nH]ccc-4n3)c2O)c1)C(CO)c1cccnc1 (configuration not stated) | 0.61 | 149 | 34 | 107 |  |  | 
5 | O=C(NCc1cccc(-c2cccc(-c3cc4c[nH]ccc-4n3)c2O)c1)Nc1c(F)cccc1F | 0.033 | 2700 | 2180 | 3940 |  |  | 
6 | O=C(NCc1cccc(-c2cccc(-c3cc4c[nH]ccc-4n3)c2O)c1)N1CCCC1 | 17 | 3 | 9 | 5 |  |  | 
7 | COc1ccc(NC(=O)NCc2cccc(-c3cccc(-c4cc5c[nH]ccc-5n4)c3O)c2)c(OC)c1 | 0.028 | 2640 | 5000 | 3180 |  |  | 
8 | O=C(NCc1cccc(-c2cccc(-c3cc4c[nH]ccc-4n3)c2O)c1)C(CO)c1ccccc1 (configuration not stated) | 0.22 | 136 | 57 | 470 |  |  | 
9 | O=C(Cc1c(F)cccc1F)NCc1cccc(-c2cccc(-c3cc4c[nH]ccc-4n3)c2O)c1 | 9.5 | 10 | 16 | 16 |  |  | 
10 | O=C(NCc1cccc(-c2cccc(-c3cc4c[nH]ccc-4n3)c2O)c1)N(O)Cc1ccccc1 | 0.072 | 653 | 375 | 750 |  |  | 
11 | O=C(NCCc1ccccc1)NCc1cccc(-c2cccc(-c3cc4c[nH]ccc-4n3)c2O)c1 | 0.27 | 417 | 96 | 174 |  |  | 
12 | O=C(NCc1cccc(-c2cccc(-c3cc4c[nH]ccc-4n3)c2O)c1)C(O)c1ccccc1 (configuration not stated) | 0.85 | 80 | 57 | 68 |  |  | 
13 | N=C(N)c1ccc2[nH]c(-c3cccc(-c4cc(CNC(N)=O)ccc4O)c3O)nc2c1 |  |  |  |  | 3.6 |  | 
14 | CN1CCN(C(=O)NCc2cccc(-c3cccc(-c4cc5c[nH]ccc-5n4)c3O)c2)CC1 | 130 | 1 | 1 | 1 |  |  | 
15 | NC(=O)NCc1cccc(-c2cccc(-c3cc4c[nH]ccc-4n3)c2O)c1 |  |  |  |  | 46.5 | 125 | 71.5

Further lines, results first:

Row | Ki (Coagulation factor VII) [µM] | Ratio Ki [1] | Ratio Ki [2] | Ratio Ki [3] | Ki [4] [µM] | Ki (Coagulation factor X) [µM] | Ki (Prothrombin) [µM] | Compound
16 | 0.06 | 2170 | 2170 | 2000 |  |  |  | CC(=O)c1cccc(NC(=O)NCc2cccc(-c3cccc(-c4cc5c[nH]ccc-5n4)c3O)c2)c1
17 | 0.088 | 705 | 1590 | 1020 |  |  |  | COc1ccc(NC(=O)NCc2cccc(-c3cccc(-c4cc5c[nH]ccc-5n4)c3O)c2)cc1
18 |  | 789 | 495 | 305 |  |  |  | CC(=O)c1ccc(NC(=O)NCc2cccc(-c3cccc(-c4cc5c[nH]ccc-5n4)c3O)c2)cc1
19 | 0.0615 | 1010 | 2030 | 2110 |  |  |  | O=C(NCc1cccc(-c2cccc(-c3cc4c[nH]ccc-4n3)c2O)c1)Nc1ccccc1
20 |  | 429 | 120 | 169 |  |  |  | O=C(NCCc1cccs1)NCc1cccc(-c2cccc(-c3cc4c[nH]ccc-4n3)c2O)c1
21 | 0.058 | 966 | 1100 | 2240 |  |  |  | O=C(NCc1cccc(-c2cccc(-c3cc4c[nH]ccc-4n3)c2O)c1)Nc1ccc(C(=O)O)cc1
22 | 0.1 | 1600 | 1500 | 1500 |  |  |  | COc1cccc(NC(=O)NCc2cccc(-c3cccc(-c4cc5c[nH]ccc-5n4)c3O)c2)c1
23 | 0.33 | 455 | 455 | 455 |  |  |  | O=C(NCc1cccc(-c2cccc(-c3cc4c[nH]ccc-4n3)c2O)c1)Nc1ccc(F)c(F)c1
24 |  | 623 | 1150 | 769 |  |  |  | O=C(NCc1cccc(-c2cccc(-c3cc4c[nH]ccc-4n3)c2O)c1)Nc1ccsc1
25 | 2.7 | 67 | 56 | 56 |  |  |  | O=C(NCc1cccc(-c2cccc(-c3cc4c[nH]ccc-4n3)c2O)c1)Nc1ccccn1
26 | 0.13 | 923 | 1150 | 1150 |  |  |  | O=C(NCc1cccc(-c2cccc(-c3cc4c[nH]ccc-4n3)c2O)c1)Nc1cccc(F)c1
27 | 0.11 | 382 | 1360 | 1360 |  |  |  | O=C(NCc1cccc(-c2cccc(-c3cc4c[nH]ccc-4n3)c2O)c1)Nc1ccc(F)cc1
28 |  | 600 | 538 | 938 |  |  |  | O=C(NCc1cccc(-c2cccc(-c3cc4c[nH]ccc-4n3)c2O)c1)Nc1cccs1
29 | 0.1 | 1700 | 1500 | 1200 |  |  |  | O=C(NCc1cccc(-c2cccc(-c3cc4c[nH]ccc-4n3)c2O)c1)Nc1ccc(F)cc1F
30 | 0.83 | 181 | 181 | 181 |  |  |  | O=C(NCc1cccc(-c2cccc(-c3cc4c[nH]ccc-4n3)c2O)c1)Nc1cc(F)cc(F)c1
31 | 0.155 | 635 | 935 | 968 |  |  |  | O=C(NCc1cccc(-c2cccc(-c3cc4c[nH]ccc-4n3)c2O)c1)Nc1cccnc1
32 |  | 2630 | 2630 | 2630 |  |  |  | O=C(NCc1cccc(-c2cccc(-c3cc4c[nH]ccc-4n3)c2O)c1)Nc1ccccc1Cl
33 | 0.057 | 1930 | 2630 | 2460 |  |  |  | O=C(NCc1cccc(-c2cccc(-c3cc4c[nH]ccc-4n3)c2O)c1)Nc1ccccc1F
